Source: ChEMBL document CHEMBL1158585, “Oploxynes A and B, polyacetylenes from the stems of Oplopanax elatus” (J Nat Prod, 2010)
The source made the active and inactive calls. The calls are words filed in the database; no cut-off is given here.

Columns and labels:
RAW264.7 [1] = assay: Cytotoxicity in mouse RAW264.7 cells; assay type: cell-based
RAW264.7 [2] = assay: Antiinflammatory activity in lipopolysaccharide-induced mouse RAW264.7 cells assessed as inhibition of nitric oxide production after 20 to 24 hrs by Griess method; assay type: functional, cell-based
How it was run: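 RAW264.7 cells seeded at 1 × 10⁵ cells/well and left 6 h to attach, then given phenol red-free medium with 1 µg/mL E. coli LPS (strain 055:B5), with or without compound, for 20-24 h. Compounds were serially diluted. Supernatant nitrite read by Griess reagent, absorbance at 540 nm, against a NaNO₂ standard curve. Control got 0.5% (v/v) DMSO. Triplicate wells.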

RAW264.7 [3] = assay: Antiinflammatory activity in lipopolysaccharide-induced mouse RAW264.7 cells assessed as inhibition of prostaglandin E2 production after 20 to 24 hrs; assay type: functional, cell-based
How it was run: (§1)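 PGE₂ made from endogenous arachidonic acid was measured with a commercial PGE₂ parameter assay kit, following the manufacturer's protocol.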

RAW264.7 [4] = assay: Antiinflammatory activity in lipopolysaccharide-induced mouse RAW264.7 cells assessed as inhibition of prostaglandin E2 production at 8 uM after 24 hrs; assay type: functional, cell-based; how it was run: as §1
RAW264.7 [5] = assay: Antiinflammatory activity in lipopolysaccharide-induced mouse RAW264.7 cells assessed as inhibition of nitric oxide production at 8 uM after 24 hrs by Griess method; assay type: functional, cell-based
How it was run: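 RAW264.7 cells seeded at 1 × 10⁵ cells/well and left 6 h to attach, then exposed to compound at 8 µM for 24 h in phenol red-free medium with 1 µg/mL E. coli LPS (strain 055:B5). Supernatant nitrite read by Griess reagent at 540 nm against a NaNO₂ standard curve. Control got 0.5% (v/v) DMSO. Triplicate wells.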

| SMILES | IC50 (RAW264.7 [1]) | IC50 (RAW264.7 [2]) | IC50 (RAW264.7 [3]) | inhibition (RAW264.7 [4]) | inhibition (RAW264.7 [5]) |
| --- | --- | --- | --- | --- | --- |
| C=CC(O)C#CC#C[C@@H](O)/C=C\CCCCCCC (mixture of isomers) | 3770 nM | 1280 nM | 1540 nM |  |  |
| CCCCCCC/C=C\[C@H](O)C#CC#C[C@@H](O)CC [OPLOPANDIOL] | > 40000 nM | 2720 nM | 2990 nM | Active | Active |
| CCCCCCC[C@@H]1O[C@@H]1[C@H](O)C#CC#C[C@@H](O)CC [OPLOXYNE A] | > 40000 nM | 1980 nM | 3080 nM | Active | Active |
| CCCCCCC[C@@H](OC)[C@H](O)[C@H](O)C#CC#C[C@@H](O)CC [OPLOXYNE B] | > 40000 nM | > 40000 nM | > 40000 nM |  |  |
